Measured values taken from ChEMBL document CHEMBL1154178, “Puupehanol, a sesquiterpene-dihydroquinone derivative from the marine sponge Hyrtios sp” (Bioorg Med Chem Lett, 2009).
In brackets after ≈: the same amount, converted by molar mass. Activity calls are given as the source filed them. The calls are words filed in the database; no cut-off is given here.

Columns and labels:
Format in all cases: functional, organism-based
[1] = test system: Cryptococcus neoformans; assay: Antifungal activity against Cryptococcus neoformans ATCC 90113 after 72 hrs by two fold serial dilution technique at 20 ug/mL
Method in brief: (§1)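 Top concentration in the dilution series was 20 µg/mL.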

[2] = test system: Candida albicans; assay: Antifungal activity against Candida albicans ATCC 90028 after 48 hrs by two fold serial dilution technique at 20 ug/mL; method in brief: as §1
[3] = test system: Pichia kudriavzevii; assay: Antifungal activity against Candida krusei ATCC 6258 after 48 hrs by two fold serial dilution technique at 20 ug/mL; method in brief: as §1
[4] = test system: Nakaseomyces glabratus; assay: Antifungal activity against Candida glabrata ATCC 90030 after 48 hrs by two fold serial dilution technique at 20 ug/mL; method in brief: as §1
[5] = test system: Aspergillus fumigatus; assay: Antifungal activity against Aspergillus fumigatus ATCC 90906 after 48 hrs by two fold serial dilution technique at 20 ug/mL; method in brief: as §1
[6] = test system: Cryptococcus neoformans; assay: Antifungal activity against Cryptococcus neoformans ATCC 90113 after 72 hrs by two fold serial dilution technique; settings: ATCC 90113, 72 h; method in brief: as §1
[7] = test system: Candida albicans; assay: Antifungal activity against Candida albicans ATCC 90028 after 48 hrs by two fold serial dilution technique; settings: ATCC 90028, 48 h
[8] = test system: Pichia kudriavzevii; assay: Antifungal activity against Candida krusei ATCC 6258 after 48 hrs by two fold serial dilution technique; settings: ATCC 6258, 48 h
[9] = test system: Nakaseomyces glabratus; assay: Antifungal activity against Candida glabrata ATCC 90030 after 48 hrs by two fold serial dilution technique; settings: ATCC 90030, 48 h; method in brief: as §1
[10] = test system: Aspergillus fumigatus; assay: Antifungal activity against Aspergillus fumigatus ATCC 90906 after 48 hrs by two fold serial dilution technique

SMILES: CC1(C)CCC[C@]2(C)[C@H]3C=C4C(=CC(=O)[C@H](O)[C@@H]4O)O[C@@]3(C)CC[C@@H]12
- Activity [1]: inactive
- Activity [2]: inactive
- Activity [3]: inactive
- Activity [4]: inactive
- Activity [5]: inactive

SMILES: C[C@@H]1[C@H](O)[C@@H](C)/C=C/C=C/C=C/C=C/C=C/C=C/C=C/[C@H](O[C@@H]2O[C@H](C)[C@@H](O)[C@H](N)[C@@H]2O)C[C@@H]2O[C@](O)(C[C@@H](O)C[C@@H](O)[C@H](O)CC[C@@H](O)C[C@@H](O)CC(=O)O[C@H]1C)C[C@H](O)[C@H]2C(=O)O [AMPHOTERICIN B]
- IC50 [6]: 0.34 µg/mL (≈ 0.368 µM)
- MFC [6]: 0.63 µg/mL (≈ 0.682 µM)
- MIC [6]: 0.63 µg/mL (≈ 0.682 µM)
- IC50 [7]: 0.26 µg/mL (≈ 0.281 µM)
- IC50 [8]: 0.699 µg/mL (≈ 0.756 µM)
- IC50 [9]: 0.29 µg/mL (≈ 0.314 µM)
- MFC [9]: 0.63 µg/mL (≈ 0.682 µM)
- MIC [9]: 0.63 µg/mL (≈ 0.682 µM)
- IC50 ([10]; ATCC 90906, 48 h): 1.02 µg/mL (≈ 1.1 µM)
- MFC ([10]; ATCC 90906, 48 h): 5 µg/mL (≈ 5.41 µM)

SMILES: CC1(C)CCC[C@]2(C)[C@H]3C=C4C(=CC(=O)C(O)=C4Cl)O[C@@]3(C)CC[C@@H]12 [CHLOROPUUPEHENONE]
- IC50 [6]: 5.73 µg/mL (≈ 15.8 µM)
- MFC [6]: 20 µg/mL (≈ 55.1 µM)
- MIC [6]: 10 µg/mL (≈ 27.6 µM)
- Activity [2]: inactive
- Activity [3]: inactive
- Activity [4]: inactive
- Activity [5]: inactive

SMILES: CC1(C)CCC[C@]2(C)[C@H]3C=C4C=C(O)C(=O)C=C4O[C@@]3(C)CC[C@@H]12 [PUUPEHENONE]
- IC50 [6]: 0.38 µg/mL (≈ 1.16 µM)
- MFC [6]: 1.25 µg/mL (≈ 3.81 µM)
- MIC [6]: 0.63 µg/mL (≈ 1.92 µM)
- IC50 [7]: 3.02 µg/mL (≈ 9.19 µM)
- MFC [7]: 10 µg/mL (≈ 30.4 µM)
- MIC [7]: 10 µg/mL (≈ 30.4 µM)
- IC50 [8]: 1.49 µg/mL (≈ 4.54 µM)
- MFC [8]: 2.5 µg/mL (≈ 7.61 µM)
- MIC [8]: 2.5 µg/mL (≈ 7.61 µM)
- IC50 [9]: 2.67 µg/mL (≈ 8.13 µM)
- MFC [9]: 10 µg/mL (≈ 30.4 µM)
- MIC [9]: 10 µg/mL (≈ 30.4 µM)
- MFC [10]: inactive
- IC50 ([10]; ATCC 90906, 48 h): 5.63 µg/mL (≈ 17.1 µM)
- MIC ([10]; ATCC 90906, 48 h): 10 µg/mL (≈ 30.4 µM)
